Measured values published in ChEMBL document CHEMBL3627667, “Novel halogenated 3-deazapurine, 7-deazapurine and alkylated 9-deazapurine derivatives of L-ascorbic or imino-L-ascorbic acid: Synthesis, antitumour and antiviral activity evaluations” (Eur J Med Chem, 2015).

Key:
[1] = test system: Mammalian orthoreovirus 1; assay: Antiviral activity against Reovirus 1 expressed in African green monkey Vero cells assessed as reduction in cytopathogenicity; format: functional, cell-based; details: Mammalian orthoreovirus 1, Vero
In short: (§1)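 Confluent Vero monolayers were inoculated with 100 CCID50 of virus in the presence of 5-fold serial compound dilutions. Cytopathicity was scored once it was complete in untreated infected controls. EC50 is the concentration giving 50% reduction of virus-induced cytopathogenicity.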

[2] = Antiproliferative activity against human CEM/0 cells incubated for 72 hrs by MTT assay; format: functional, cell-based, CCRF-CEM
In short: (§2)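 Cells seeded at 5000 per well on day 0. Test agents added in five 10-fold dilutions (0.01–100 μM) for a further 72 h, with DMSO ≤0.1% as solvent control. Growth was read by MTT and absorbance converted to percentage growth against untreated cells on the same plate. IC50 came from linear regression on dose–response curves. Quadruplicate points, three independent experiments.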

[3] = Antiproliferative activity against mouse L1210/0 cells incubated for 72 hrs by MTT assay; format: functional, cell-based; in short: as §2
[4] = test system: Human alphaherpesvirus 3; assay: Antiviral activity against thymidine kinase deficient Varicella zoster virus 07-1 expressed in HEL cells assessed as reduction in plaque formation incubated for 5 days; format: functional, organism-based; details: Human alphaherpesvirus 3, 07-1, HEL, 120 h
In short: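 Confluent HEL cells in 96-well plates inoculated with TK-deficient VZV strain 07-1 at 20 PFU per well; residual virus removed after 2 h, then varying compound concentrations added in duplicate. EC50 = concentration reducing viral plaque formation by 50% versus untreated controls after 5 days.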

[5] = test system: HepG2; assay: Antiproliferative activity against human HepG2 cells incubated for 72 hrs by MTT assay; format: functional, cell-based; in short: as §2
[6] = Antiproliferative activity against human MIAPaCa2 cells incubated for 72 hrs by MTT assay; format: functional, cell-based, MIA PaCa-2; in short: as §2
[7] = test system: HeLa; assay: Antiproliferative activity against human HeLa cells incubated for 72 hrs by MTT assay; format: functional, cell-based; in short: as §2
[8] = test system: SW-620; assay: Antiproliferative activity against human SW620 cells incubated for 72 hrs by MTT assay; format: functional, cell-based; in short: as §2
[9] = test system: Punta Toro virus; assay: Antiviral activity against Punta Toro virus expressed in African green monkey Vero cells assessed as reduction in cytopathogenicity; format: functional, organism-based; in short: as §1
[10] = test system: Human respirovirus 3; assay: Antiviral activity against Parainfluenza virus 3 expressed in African green monkey Vero cells assessed as reduction in cytopathogenicity; format: functional, organism-based; details: Human respirovirus 3, Vero; in short: as §1
[11] = test system: Coxsackievirus B4; assay: Antiviral activity against Coxsackievirus B4 expressed in African green monkey Vero cells assessed as reduction in cytopathogenicity; format: functional, organism-based; details: Enterovirus B; in short: as §1
[12] = Cytotoxicity against African green monkey Vero cells assessed as alteration in cell morphology by microscopy; format: cell-based; details: chlorocebus sabaeus
In short: (§3)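 MCC is the compound concentration causing a microscopically visible alteration of cell morphology in the cultures used for the antiviral assays.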

[13] = test system: Human alphaherpesvirus 3; assay: Antiviral activity against Varicella zoster virus Oka expressed in HEL cells assessed as reduction in plaque formation incubated for 5 days; format: functional, organism-based; details: Human alphaherpesvirus 3, Oka, 120 h
In short: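 Confluent HEL cells were inoculated at 20 PFU per well of VZV. Residual virus was removed after 2 h, then compound dilutions were added in duplicate. EC50 is the concentration reducing plaque formation by 50% versus untreated controls after 5 days.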

[14] = test system: Sindbis virus; assay: Antiviral activity against Sindbis virus expressed in African green monkey Vero cells assessed as reduction in cytopathogenicity; format: functional, organism-based; in short: as §1
[15] = Cytotoxicity against human HEL cells assessed as alteration in cell morphology incubated for 3 days by microscopy; format: cell-based; in short: as §3
[16] = test system: HEL; assay: Cytotoxicity against human HEL cells assessed as cell growth reduction incubated for 3 days; format: cell-based; details: 72 h
In short: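 HEL cells were seeded at 5 × 10^3 per well and allowed to proliferate for 24 h before compound-containing medium was added. After 3 days at 37 °C, cells were counted with a Coulter counter. CC50 (50% reduction of proliferation versus untreated controls) was estimated from graphic plots.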

[17] = test system: Human betaherpesvirus 5; assay: Antiviral activity against Human cytomegalovirus AD169 expressed in HEL cells assessed as reduction in plaque formation incubated for 7 days by Giemsa stain based microscopy; format: functional, organism-based; details: Human betaherpesvirus 5, AD169, HEL, 168 h
In short: (§4)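 Confluent HEL fibroblasts were infected at 100 PFU per well. After 2 h, residual virus was removed and compound-containing medium added, in duplicate. After 7 days at 37 °C, cells were ethanol-fixed, Giemsa-stained and examined microscopically. EC50 was read from graphic plots of % cytopathogenicity versus concentration.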

[18] = test system: HeLa; assay: Cytotoxicity against human HeLa cells assessed as cell growth reduction incubated for 3 days; format: cell-based; details: 72 h
[19] = test system: Human betaherpesvirus 5; assay: Antiviral activity against Human cytomegalovirus Davis expressed in HEL cells assessed as reduction in plaque formation incubated for 7 days by Giemsa stain based microscopy; format: functional, organism-based; details: Human betaherpesvirus 5, Davis, 168 h; in short: as §4
[20] = Cytotoxicity against CRFK cells assessed as cell growth reduction incubated for 3 days; format: cell-based, Felis catus; details: cat, 72 h
[21] = test system: CFPAC-1; assay: Antiproliferative activity against human CFPAC-1 cells incubated for 72 hrs by MTT assay; format: functional, cell-based; details: CFPAC-1, 72 h; in short: as §2

SMILES	IC50 ([2]; Homo sapiens, CCRF-CEM, 72 h) [µM]	IC50 ([3]; Mus musculus, L1210/0, 72 h) [µM]	IC50 ([5]; Homo sapiens, HepG2, 72 h) [µM]	IC50 ([6]; Homo sapiens, MIA PaCa-2, 72 h) [µM]	IC50 ([7]; Homo sapiens, HeLa, 72 h) [µM]	IC50 ([8]; Homo sapiens, SW-620, 72 h) [µM]	also measured
O=C1O/C(=C\Cn2cnc3ccn(C/C=C4\OC(=O)C(OCc5ccccc5)=C4OCc4ccccc4)c3c2=O)C(OCc2ccccc2)=C1OCc1ccccc1	19	4.5	> 100	26.2	5.6	47.2	EC50 [1]: > 20 µM; EC50 [4]: 7.6 µM; EC50 [9]: 6.7 µM; EC50 [10]: > 20 µM; EC50 [11]: > 20 µM; MCC [12]: ≥ 20 µM; EC50 [13]: 13.8 µM; EC50 [14]: > 20 µM
COc1nc(OC)c2c(ccn2CCC2(O)NC(=O)C(OCc3ccccc3)=C2OCc2ccccc2)n1 (stereo not given)	87		> 100				
O=C1O/C(=C\Cn2cnc3c(F)nc(F)c(Cl)c32)C(OCc2ccccc2)=C1OCc1ccccc1			> 100	78	> 100	55	EC50 [1]: > 20 µM; MCC at 72 h [15]: > 100 µM; CC50 [16]: ≥ 100 µM; EC50 [17]: 44.7 µM; Activity [18]: Non-toxic; EC50 [9]: 12 µM; EC50 [10]: > 20 µM; EC50 [11]: 14.5 µM; EC50 [19]: 44.7 µM; MCC [12]: ≥ 20 µM; EC50 [14]: > 20 µM
O=C1NC(O)(CCn2cnc3ccnc(Cl)c32)C(OCc2ccccc2)=C1OCc1ccccc1 (stereo not given)			> 100	60	21	> 100	
O=C1NC(O)(CCn2cnc3cncc(Br)c32)C(OCc2ccccc2)=C1OCc1ccccc1 (stereo not given)	25	50	66.5	48.7	77	> 100	
Nc1nc(F)c(Cl)c2c1ncn2CCC1(O)NC(=O)C(OCc2ccccc2)=C1OCc1ccccc1 (stereo not given)			> 100	> 100	39	59	
O=C1NC(O)(/C=C\n2cc(I)c3c(Cl)ncnc32)C(OCc2ccccc2)=C1OCc1ccccc1 (stereo not given)	> 250	> 250	32.4	22.6	> 250	46.9	
O=C1O/C(=C\Cn2cnc3cc[nH]c3c2=O)C(OCc2ccccc2)=C1OCc1ccccc1	16	28	> 100	> 100	27	> 100	
O=C1NC(O)(CCn2cnc3cc[nH]c3c2=O)C(OCc2ccccc2)=C1OCc1ccccc1 (stereo not given)	87	107	> 100	36.6	92	90.7	
O=C1O/C(=C\Cn2cnc3cncc(Br)c32)C(OCc2ccccc2)=C1OCc1ccccc1 (mixture of isomers)	5.7	6.8	46.9	22.6	15	32.9	
COc1nc(OC)c2c(ccn2C/C=C2\OC(=O)C(OCc3ccccc3)=C2OCc2ccccc2)n1 (mixture of isomers)	4.1	4.7	> 100	33.9	12	47.1	MCC at 72 h [15]: ≥ 20 µM; CC50 [16]: 36.6 µM; EC50 [17]: 4.99 µM; EC50 [19]: 1.99 µM
O=C1O/C(=C\Cn2cnc3c(Cl)c(F)nc(F)c32)C(OCc2ccccc2)=C1OCc1ccccc1 (mixture of isomers)			> 100	> 100	> 100	50	EC50 [1]: > 20 µM; MCC at 72 h [15]: ≥ 100 µM; CC50 [16]: > 100 µM; EC50 [17]: 8.94 µM; Activity [18]: Non-toxic; Activity [20]: Non-toxic; EC50 [9]: 12 µM; EC50 [10]: > 20 µM; EC50 [11]: > 20 µM; EC50 [19]: 8.94 µM; MCC [12]: 20 µM; EC50 [14]: > 20 µM
O=C1O/C(=C\Cn2cnc3ccnc(Cl)c32)C(OCc2ccccc2)=C1OCc1ccccc1 (mixture of isomers)			> 100	> 100	> 100	> 100	
O=C1O/C(=C\Cn2cnc3c(Cl)c(F)nc(F)c32)C(O)=C1O (mixture of isomers)			> 100	> 100	> 100	> 100	
O=C1O/C(=C\Cn2cnc3ncc(Br)c-3c2)C(OCc2ccccc2)=C1OCc1ccccc1 (mixture of isomers)	12	15	> 100	> 100	17	> 100	IC50 [21]: > 100 µM
O=C1O/C(=C\Cn2cc(I)c3c(Cl)ncnc32)C(OCc2ccccc2)=C1OCc1ccccc1 (mixture of isomers)	> 250	128	> 100	33.3	65	> 100	
O=C1NC(O)(CCn2cnc3ccn(CCC4(O)NC(=O)C(OCc5ccccc5)=C4OCc4ccccc4)c3c2=O)C(OCc2ccccc2)=C1OCc1ccccc1 (stereo in doubt; 18)		4.4	> 100	5.7	17		IC50 ([2]; ccrf-cem): 15 µM; IC50 ([8]; sw-620): 69.9 µM
O=C1NC(O)(CCn2cnc3ccn(CCC4(O)NC(=O)C(OCc5ccccc5)=C4OCc4ccccc4)c3c2=O)C(OCc2ccccc2)=C1OCc1ccccc1 (stereo in doubt; 19)							IC50 ([2]; ccrf-cem): 4.9 µM; IC50 ([3]; l1210/0): 7.6 µM; IC50 ([5]; hepg2): 52 µM; IC50 ([6]; mia paca-2): 4.4 µM; IC50 ([7]; hela): 18 µM; IC50 ([8]; sw-620): 30.5 µM
Nc1ncnc2c1ncn2C[C@H](O)CO [(S)-DHPA]							EC50 [1]: > 250 µM; EC50 [9]: > 250 µM; EC50 [10]: > 250 µM; EC50 [11]: > 250 µM; MCC [12]: > 250 µM; EC50 [14]: > 250 µM
Nc1ccn(C[C@@H](CO)OCP(=O)(O)O)c(=O)n1 [CIDOFOVIR]							MCC at 72 h [15]: > 300 µM; CC50 [16]: 153 µM; EC50 [17]: 0.61 µM; EC50 [19]: 0.51 µM
O=c1[nH]cc(F)c(=O)[nH]1 [FLUOROURACIL]			55.2		66.5	0.79	
Nc1nc(O)c2ncn(COC(CO)CO)c2n1 [GANCICLOVIR]							MCC at 72 h [15]: > 350 µM; CC50 [16]: 328 µM; EC50 [17]: 6.12 µM; EC50 [19]: 4.72 µM
NC(=O)c1ncn([C@@H]2O[C@H](CO)[C@@H](O)[C@H]2O)n1 [RIBAVIRIN]							EC50 [1]: > 250 µM; EC50 [10]: 73.5 µM; EC50 [11]: > 250 µM; MCC [12]: > 250 µM; EC50 [14]: > 250 µM
